Data taken from ChEMBL document CHEMBL3864138, “First discovery of novel 3-hydroxy-quinazoline-2,4(1H,3H)-diones as specific anti-vaccinia and adenovirus agents via 'privileged scaffold' refining approach” (Bioorg Med Chem Lett, 2016).

What was measured:
[1] = tested on: Human adenovirus 2; assay: Antiviral activity against Human adenovirus 2 infected in HEL cells assessed as inhibition of virus-induced cytopathicity; format: functional, cell-based; details: Human mastadenovirus C
[2] = tested on: Vaccinia virus; assay: Antiviral activity against Vaccinia virus infected in HEL cells assessed as inhibition of virus-induced cytopathicity; format: functional, cell-based; details: Orthopoxvirus vaccinia
[3] = Cytotoxicity against HEL cells assessed as alteration of cell morphology after 3 days by microscopic analysis; format: toxicity, cell-based; details: human
Summary of the method: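 HEL cell cultures were checked by microscopy for compound cytotoxicity, reported as MCC. The highest concentration tested was […].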

[4] = tested on: Vaccinia virus; assay: Potency index, ratio of cidofovir EC50 against Vaccinia virus infected in HEL cells to compound EC50 against Vaccinia virus infected in HEL cells; format: functional, Orthopoxvirus vaccinia
[5] = tested on: Vaccinia virus; assay: Potency index, ratio of brivudin EC50 against Vaccinia virus infected in HEL cells to compound EC50 against Vaccinia virus infected in HEL cells; format: functional, Orthopoxvirus vaccinia

Row | Structure (SMILES) | EC50 [1] | EC50 [2] | MCC at 72 h [3] | Ratio EC50 [4] | Ratio EC50 [5]
1 | Cn1c(=O)n(O)c(=O)c2cc(-c3cn(Cc4c(Cl)cccc4Cl)nn3)ccc21 | > 100 µM | > 100 µM | > 100 µM | – | –
2 | Cn1c(=O)n(O)c(=O)c2cc(-c3cn(Cc4ccc(F)c(F)c4)nn3)ccc21 | > 100 µM | 5 µM | 100 µM | – | –
3 | Cc1cn([C@H]2C[C@H](F)[C@@H](CO)O2)c(=O)[nH]c1=O [ALOVUDINE] | 10 µM | – | > 250 µM | – | –
4 | CCn1c(=O)n(O)c(=O)c2cc(-c3cn(Cc4ccccc4)nn3)ccc21 | 12 µM | > 100 µM | > 100 µM | – | –
5 | Cc1ccccc1Cn1cc(-c2ccc3c(c2)c(=O)n(O)c(=O)n3C)nn1 | > 100 µM | > 100 µM | 100 µM | – | –
6 | CCn1c(=O)n(O)c(=O)c2cc(-c3cn(Cc4ccccc4C)nn3)ccc21 | > 100 µM | > 100 µM | 20 µM | – | –
7 | CCn1c(=O)n(O)c(=O)c2cc(-c3cn(Cc4ccc(OC)cc4)nn3)ccc21 | 6.2 µM | > 100 µM | > 100 µM | – | –
8 | Cn1c(=O)n(O)c(=O)c2cc(-c3cn(Cc4ccc(F)cc4F)nn3)ccc21 | > 100 µM | > 100 µM | 100 µM | – | –
9 | CCn1c(=O)n(O)c(=O)c2cc(-c3cn(Cc4ccc(F)cc4)nn3)ccc21 | > 100 µM | > 100 µM | 100 µM | – | –
10 | CCn1c(=O)n(O)c(=O)c2cc(-c3cn(Cc4ccc(F)c(F)c4)nn3)ccc21 | > 100 µM | 1.9 µM | 20 µM | – | –
11 | Nc1ccn([C@H]2CC[C@@H](CO)O2)c(=O)n1 [ZALCITABINE] | 7.2 µM | – | > 250 µM | – | –
12 | CCn1c(=O)n(O)c(=O)c2cc(-c3cn(Cc4ccc([N+](=O)[O-])cc4)nn3)ccc21 | > 100 µM | 1.7 µM | > 100 µM | 15 | 8 - 15
13 | Cn1c(=O)n(O)c(=O)c2cc(-c3cn(Cc4ccccc4)nn3)ccc21 | > 100 µM | > 100 µM | > 100 µM | – | –
14 | Cn1c(=O)n(O)c(=O)c2cc(-c3cn(Cc4ccc(F)cc4)nn3)ccc21 | > 100 µM | > 100 µM | > 100 µM | – | –
15 | CCn1c(=O)n(O)c(=O)c2cc(-c3cn(Cc4c(F)cccc4F)nn3)ccc21 | 8 µM | > 100 µM | > 100 µM | – | –
16 | Nc1ccn(C[C@@H](CO)OCP(=O)(O)O)c(=O)n1 [CIDOFOVIR] | 10 µM | 25 µM | > 250 µM | – | –
17 | Cn1c(=O)n(O)c(=O)c2cc(-c3cn(Cc4ccc([N+](=O)[O-])cc4)nn3)ccc21 | > 100 µM | 2.4 µM | > 100 µM | – | –
18 | Cn1c(=O)n(O)c(=O)c2cc(-c3cn(Cc4ccc(C#N)cc4)nn3)ccc21 | > 100 µM | > 100 µM | > 100 µM | – | –
19 | Cn1c(=O)n(O)c(=O)c2cc(-c3cn(Cc4c(F)cccc4F)nn3)ccc21 | > 100 µM | > 100 µM | 100 µM | – | –
20 | Cn1c(=O)n(O)c(=O)c2cc(-c3cn(Cc4cc(F)ccc4F)nn3)ccc21 | > 100 µM | > 100 µM | > 100 µM | – | –
21 | CCn1c(=O)n(O)c(=O)c2cc(-c3cn(Cc4cccc(F)c4)nn3)ccc21 | 13 µM | > 100 µM | > 100 µM | – | –
22 | Cn1c(=O)n(O)c(=O)c2cc(-c3cn(Cc4ccccc4F)nn3)ccc21 | > 100 µM | > 100 µM | > 100 µM | – | –
23 | CCn1c(=O)n(O)c(=O)c2cc(-c3cn(Cc4ccc(C#N)cc4)nn3)ccc21 | > 100 µM | 15 µM | > 100 µM | – | –
24 | Cn1c(=O)n(O)c(=O)c2cc(-c3cn(Cc4cccc(F)c4)nn3)ccc21 | > 100 µM | > 100 µM | > 100 µM | – | –
25 | CCn1c(=O)n(O)c(=O)c2cc(-c3cn(Cc4cc(F)ccc4F)nn3)ccc21 | > 100 µM | > 100 µM | 20 µM | – | –
26 | COc1ccc(Cn2cc(-c3ccc4c(c3)c(=O)n(O)c(=O)n4C)nn2)cc1 | 12 µM | > 100 µM | > 100 µM | – | –
27 | CCn1c(=O)n(O)c(=O)c2cc(-c3cn(Cc4c(Cl)cccc4Cl)nn3)ccc21 | > 100 µM | > 100 µM | > 100 µM | – | –
28 | CCn1c(=O)n(O)c(=O)c2cc(-c3cn(Cc4ccc(F)cc4F)nn3)ccc21 | > 100 µM | > 100 µM | 20 µM | – | –
29 | O=c1[nH]c(=O)n([C@H]2C[C@H](O)[C@@H](CO)O2)cc1/C=C/Br [BRIVUDINE] | – | 15 µM | > 250 µM | – | –
30 | CCn1c(=O)n(O)c(=O)c2cc(-c3cn(Cc4ccccc4F)nn3)ccc21 | 6.5 µM | > 100 µM | > 100 µM | – | –
